Laboratory results taken from ChEMBL document CHEMBL5252546, “Salutaxel, a Conjugate of Docetaxel and a Muramyl Dipeptide (MDP) Analogue, Acts as Multifunctional Prodrug That Inhibits Tumor Growth and Metastasis” (J Med Chem, 2018).
Activity calls are given as the source filed them. No cut-off for these calls is given here.

How the values were obtained:
[1] = test system: 4T1; assay: Antitumor activity against mouse 4T1 cells implanted in BALB/c mouse assessed as decrease in spleen MMP2 expression level at 5.7 mg/kg,iv administrated once per week for 4 weeks in presence of compound 5b by western blot assay; type: functional, organism-based
In short: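 4T1 cells injected into mammary fat pads of BALB/c mice. Saline vehicle or test article given iv once weekly for 4 weeks. Spleen, lung and tumor lysates immunoblotted for MMP2/MMP9 with β-actin as loading control. Bands averaged over five mice per group, representative of two independent experiments.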

[2] = Toxicity in BALB/c mouse xenografted with human NCI-H1975 cells assessed as side effects at 5.7 mg/kg,iv administrated once per week for 3 weeks; type: organism-based; details: in vivo, 504 h
In short: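 Nude BALB/c nu/nu mice received subcutaneous human tumour cells into the right flank. Dosing started at mean tumour volume of 100–120 mm3, iv once weekly for 3 weeks; the taxane arm was an equimolar control. Body weight and overt side effects were monitored. Mean ± SEM, n = 8.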

[3] = Chronic toxicity in male Sprague-Dawley rat at 2 to 8 mg/kg,iv administered once per week for 30 days; type: organism-based; details: in vivo, 720 h, dose 2-8 mg/kg, time 30 day
In short: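 Long-term toxicity: rats given iv 2, 4 or 8 mg/kg and dogs 3, 6 or 18 mg/kg once weekly over 30 days; toxicokinetics recorded; highest non-severely toxic dose determined by sex.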

[4] = Volume of distribution at steady state in Beagle dog at 1 mg/kg,iv measured upto 24 hrs; type: ADME, organism-based, Canis lupus familiaris; details: in vivo, read-out: Vdss
[5] = Cmax in female Beagle dog at 1 mg/kg,iv measured upto 24 hrs; type: ADME, organism-based, Canis lupus familiaris; parameters: dose 1 mg/kg, time < 24 hrs, route iv; details: in vivo
In short: (§1)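 Beagle dogs were given a single iv infusion at 1, 2 or 4 mg/kg. Plasma parent drug and released docetaxel were followed over time. Cmax, Tmax, AUC, MRT, t1/2, CL and Vss were reported by sex and for all dogs combined.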

[6] = test system: 4T1; assay: Antitumor activity against mouse 4T1 cells implanted in BALB/c mouse assessed as decrease in S100A8 mRNA expression in lung at 20 mg/kg,iv administrated qd for 2 days by qRT-PCR analysis; type: functional, organism-based; details: time 2.0 day
In short: (§2)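 Day 19 after 4T1 implantation, mice randomised into five groups; iv vehicle or 20 mg/kg plus ip C12-iE-DAP (50 μg/mouse) and MDP (100 μg/mouse) once daily for 2 days; killed after 48 h; lung mRNA for MMP8, MMP9, PROK2, S100A8, S100A9 and IL-1β by qPCR; mean ± SEM.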

[7] = AUC (0-infinity) in male Beagle dog at 2 mg/kg,iv measured upto 24 hrs; type: ADME, organism-based, Canis lupus familiaris; parameters: time < 24 hrs, dose 2 mg/kg, route iv; details: in vivo
In short: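 Single iv dose: rats 2, 4 or 8 mg/kg by intravenous injection; Beagle dogs 1, 2 or 4 mg/kg by intravenous infusion. Plasma concentration–time data were analysed by sex and pooled. Reported parameters: Cmax, Tmax, AUC0−t, AUC0−∞, MRT0−∞, t1/2, CL, Vss, given as mean ± SD.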

[8] = test system: 4T1; assay: Antitumor activity against mouse 4T1 cells implanted in BALB/c mouse assessed as decrease in serum S100A9 level at 20 mg/kg,iv administrated once per week for 4 weeks by ELISA; type: functional, organism-based
In short: (§3)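 4T1 fat-pad model in BALB/c mice, iv 5–20 mg/kg once weekly for 4 weeks, with vehicle and naive groups; serum MMP9, TIMP-1, IL-6 and S100A9 measured by mouse ELISA kits.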

[9] = Prodrug conversion in mouse plasma implanted with mouse 4T1 cells assessed as Cmax of docetaxel at 4 mg/kg,iv measured upto 72 hrs; type: ADME, organism-based; parameters: dose 4 mg/kg, time < 72 hrs, route iv; details: in vivo
[10] = test system: 4T1; assay: Antitumor activity against mouse 4T1 cells xenografted with BALB/c mouse assessed as decrease in lung metastasis at 10 mg/kg,iv administrated once per week for 4 weeks; type: functional, organism-based
In short: (§4)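 4T1 cells injected into the mammary fat pad of BALB/c mice; iv saline vehicle or 5, 10 or 20 mg/kg once weekly for 4 weeks; body weight, tumour volume, tumour weight, lung metastatic nodule count and metastasis score recorded; n = 10, mean ± SEM, ANOVA and Student's t test.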

[11] = Toxicity in BALB/c mouse xenografted with human A549/Taxol cells assessed as body weight loss at 10 mg/kg,iv administrated once per week for 3 weeks; type: organism-based, A549/TR; details: in vivo, 504 h
[12] = test system: 4T1; assay: Antitumor activity against mouse 4T1 cells implanted in BALB/c mouse assessed as decrease in serum TIMP-1 level at 5 mg/kg,iv administrated once per week for 4 weeks by ELISA; type: functional, organism-based; in short: as §3
[13] = Half life in female Beagle dog at 4 mg/kg,iv measured upto 24 hrs; type: ADME, organism-based, Canis lupus familiaris; details: in vivo
[14] = test system: 4T1; assay: Antitumor activity against mouse 4T1 cells implanted in BALB/c mouse assessed as decrease in serum TIMP-1 level at 10 mg/kg,iv administrated once per week for 4 weeks by ELISA; type: functional, organism-based; in short: as §3
[15] = MRT (0 to infinity) in female rat at 8 mg/kg,iv measured upto 24 hrs; type: ADME, organism-based; details: in vivo
[16] = Cmax in rat at 2 mg/kg,iv measured upto 24 hrs; type: ADME, organism-based; parameters: time < 24 hrs, dose 2 mg/kg, route iv; details: in vivo
In short: (§5)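 Rats were given a single iv injection at 2, 4 or 8 mg/kg. Plasma parent drug and released docetaxel were followed over time. Cmax, Tmax, AUC, MRT, t1/2, CL and Vss were reported for males, females and all animals combined.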

[17] = Drug metabolism in rat plasma assessed as metabolite docetaxel formation at 4 mg/kg,iv measured after 24 hrs; type: ADME, organism-based; details: in vivo
[18] = Toxicity in BALB/c mouse xenografted with human A549/Taxol cells assessed as side effects at 10 mg/kg,iv administrated once per week for 3 weeks; type: organism-based, A549/TR; details: in vivo, 504 h
[19] = Volume of distribution at steady state in male Beagle dog at 1 mg/kg,iv measured upto 24 hrs; type: ADME, organism-based, Canis lupus familiaris; details: in vivo, read-out: Vdss
[20] = test system: 4T1; assay: Antitumor activity against mouse 4T1 cells xenografted with BALB/c mouse assessed as inhibition of tumor growth at 20 mg/kg,iv administrated once per week for 4 weeks; type: functional; details: 4T1, 672 h; in short: as §4
[21] = MRT in mouse tumor implanted with mouse 4T1 cells at 10 mg/kg,iv measured upto 72 hrs; type: ADME, organism-based, Neoplasm
[22] = Cmax in female Beagle dog at 4 mg/kg,iv measured upto 24 hrs; type: ADME, organism-based, Canis lupus familiaris; parameters: time < 24 hrs, dose 4 mg/kg, route iv; details: in vivo; in short: as §1
[23] = test system: 4T1; assay: Antitumor activity against mouse 4T1 cells implanted in BALB/c mouse assessed as decrease in IL-1beta mRNA expression in lung at 20 mg/kg,iv administrated qd for 2 days by qRT-PCR analysis; type: functional, organism-based; details: time 2.0 day; in short: as §2
[24] = molecular target: Cytochrome P450 1A (Homo sapiens, UniProt P04798+P05177); assay: Inhibition of CYP1A in human liver microsomes using probe substrate at 0.1 to 100 uM in presence of NADPH; type: ADME, Microsome; details: dose 0.1-100 µM
[25] = Tmax in male rat at 2 mg/kg,iv measured upto 24 hrs; type: ADME, organism-based; details: in vivo
[26] = test system: MCF7; assay: Antiproliferative activity against human MCF7 cells assessed inhibition of cell growth incubated for 72 hrs by SRB assay; type: functional, cell-based; details: MCF7, 72 h
[27] = Tmax in female Beagle dog at 4 mg/kg,iv measured upto 24 hrs; type: ADME, organism-based, Canis lupus familiaris; details: in vivo
[28] = test system: A549; assay: Antiproliferative activity against human A549 cells assessed inhibition of cell growth incubated for 72 hrs by SRB assay; type: functional, cell-based; details: A549, 72 h
[29] = Cmax in female rat at 8 mg/kg,iv measured upto 24 hrs; type: ADME, organism-based; parameters: time < 24 hrs, dose 8 mg/kg, route iv; details: in vivo; in short: as §5
[30] = Plasma protein binding in human plasma incubated for 4 hrs; type: ADME, cell-free; details: read-out: PPB (converted)
[31] = MRT (0 to infinity) in female Beagle dog at 4 mg/kg,iv measured upto 24 hrs; type: ADME, organism-based, Canis lupus familiaris; details: in vivo

For CC(=O)O[C@@]12CO[C@@H]1C[C@H](O)[C@@]1(C)C(=O)[C@H](O)C3=C(C)[C@@H](OC(=O)[C@H](O)[C@@H](NC(=O)OC(C)(C)C)c4ccccc4)C[C@@](O)([C@@H](OC(=O)c4ccccc4)[C@H]21)C3(C)C [DOCETAXEL ANHYDROUS], the Activity [1] was “inactive” and the Activity [2] was “Non-Toxic”.

For CC(=O)O[C@@]12CO[C@@H]1C[C@H](O)[C@@]1(C)C(=O)[C@H](O)C3=C(C)[C@@H](OC(=O)[C@H](OC(=O)CCC(=O)NCCCC[C@H](NC(=O)CC[C@@H](NC(=O)[C@H](C)NC(=O)/C=C/c4ccc(F)cc4Cl)C(N)=O)C(=O)O)[C@@H](NC(=O)OC(C)(C)C)c4ccccc4)C[C@@](O)([C@@H](OC(=O)c4ccccc4)[C@H]21)C3(C)C, the Activity [3] was “Toxic”, the Vd [4] was 0.169 L/kg and the Cmax [5] was 4020 ng/mL. For the same compound, the Activity [6] was “Active”, the AUC(0-inf) [7] was 4890 ng·h/mL and the Activity [8] was “Active”. For the same compound, the Cmax [9] was 43.3 µM, the Activity [10] was “Active” and the Activity [11] was “Non-Toxic”. For the same compound, the Activity [12] was “Active”, the half-life [13] was 33.8 min and the Activity [14] was “Active”. For the same compound, the MRT inf [15] was 28.2 min, the Cmax [16] was 15200 ng/mL and the Drug metabolism [17] was “Metabolite_Detected”. For the same compound, the Activity [18] was “Non-Toxic”, the Vd [19] was 0.134 L/kg and the inhibition in vivo at 20 mg/kg [20] was 57.2%. The MRT [21] was 132 min, the Cmax [22] was 30800 ng/mL and the Activity [23] was “Active”. The “inhibition (INH)” value [24] was “Not Active”, the Tmax [25] was 4.98 min and the IC50 [26] was 16.3 nM. It also gave a Tmax [27] of 30 min, an IC50 [28] of 16.3 nM and a Cmax [29] of 62500 ng/mL. It also gave a fraction unbound at 4 h [30] of 0.007 and an MRT inf [31] of 26 min.
